Measured values published in ChEMBL document CHEMBL1138189 (J Med Chem, 2006).
“And” between values parts separate entries of the source, which are not always exact repeats. Equal entries are not always repeated.

What was measured:
Adenosine receptor A1 = biological target: T1, Adenosine receptor A1 (Homo sapiens, UniProt P30542); experiment: Displacement of [3H]DPCPX from human adenosine A1 receptor expressed in CHO cells; format: cell-based
T1 sequence (P30542 whole entry): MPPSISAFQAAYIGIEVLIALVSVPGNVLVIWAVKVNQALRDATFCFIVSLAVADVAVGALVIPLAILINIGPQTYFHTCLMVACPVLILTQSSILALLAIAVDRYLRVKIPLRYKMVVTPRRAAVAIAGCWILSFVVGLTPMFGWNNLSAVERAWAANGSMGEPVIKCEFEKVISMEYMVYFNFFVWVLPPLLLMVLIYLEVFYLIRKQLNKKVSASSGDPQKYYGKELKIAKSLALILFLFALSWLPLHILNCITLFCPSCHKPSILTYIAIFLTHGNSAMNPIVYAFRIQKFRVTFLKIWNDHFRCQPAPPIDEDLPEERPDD
Summary of the method: (§1)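 CHO membranes bearing recombinant human A1 receptor, in 50 mM Tris HCl pH 7.4, incubated 120 min at 25 °C with 1 nM [3H]DPCPX and 6-8 test concentrations. CHA defined nonspecific binding. Bound and free label were separated on GF/B glass-fiber filters and counted. […] Means ± SEM.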

Adenosine receptor A2b = biological target: T2, Adenosine receptor A2b (Homo sapiens, UniProt P29275); experiment: Inhibition of NECA-stimulated cAMP accumulation in CHO cells expressing human adenosine A2B receptor; format: functional, cell-based
T2 sequence (P29275 whole entry): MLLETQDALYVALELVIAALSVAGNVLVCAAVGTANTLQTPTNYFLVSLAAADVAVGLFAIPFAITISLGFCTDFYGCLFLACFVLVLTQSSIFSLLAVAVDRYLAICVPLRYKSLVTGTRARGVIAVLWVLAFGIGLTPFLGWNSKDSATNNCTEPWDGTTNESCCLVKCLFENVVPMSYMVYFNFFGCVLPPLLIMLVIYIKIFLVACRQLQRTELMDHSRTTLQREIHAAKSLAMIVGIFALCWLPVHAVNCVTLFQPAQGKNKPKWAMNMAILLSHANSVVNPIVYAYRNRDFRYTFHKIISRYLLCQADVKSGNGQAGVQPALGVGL
Summary of the method: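 Trypsinized A2B-transfected CHO cells (1 × 10⁶ per assay) were preincubated 10 min at 37 °C in pH 7.4 salt buffer with 2 IU/mL adenosine deaminase and Ro 20-1724, then stimulated with 100 nM NECA plus antagonist. Stopped with cold 6% TCA, ether-extracted, and cAMP measured by [3H]cAMP competition with adrenal binding protein. IC50 derived.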

Adenosine receptor A2a = Adenosine receptor A2a (Homo sapiens, UniProt P29274); experiment: Displacement of [3H]ZM-241385 from human adenosine A2A receptor expressed in HEK293 cells; format: cell-based
Sequence of Adenosine receptor A2a (P29274 whole entry): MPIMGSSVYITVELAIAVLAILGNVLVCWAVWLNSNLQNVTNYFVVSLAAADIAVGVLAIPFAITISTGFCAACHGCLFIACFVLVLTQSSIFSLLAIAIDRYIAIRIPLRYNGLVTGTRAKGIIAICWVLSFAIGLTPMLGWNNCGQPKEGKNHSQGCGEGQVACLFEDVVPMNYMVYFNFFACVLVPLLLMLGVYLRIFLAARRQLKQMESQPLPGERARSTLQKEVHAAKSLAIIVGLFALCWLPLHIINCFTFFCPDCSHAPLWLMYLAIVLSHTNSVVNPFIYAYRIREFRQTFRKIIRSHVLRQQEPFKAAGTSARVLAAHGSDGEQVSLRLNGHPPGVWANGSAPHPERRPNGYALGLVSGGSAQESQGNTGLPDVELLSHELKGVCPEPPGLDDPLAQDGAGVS
Summary of the method: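 Human A2A receptor membranes in 50 mM Tris HCl, 10 mM MgCl2, pH 7.4, competed against [3H]-ZM241385 at 6-8 test concentrations for 60 min at 25 °C. NECA defined nonspecific binding. Bound label was collected on glass-fiber filters by filtration and counted. Means ± SEM.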

[1] = biological target: Adenosine receptors; A1 & A3 (Homo sapiens) (UniProt P30542+P0DMS8); experiment: Selectivity for human adenosine A3 over human adenosine A1 receptor; format: protein assay
Adenosine receptor A3 = biological target: T3, Adenosine receptor A3 (Homo sapiens, UniProt P0DMS8); experiment: Displacement of [3H]MRE3008-F20 from human adenosine A3 receptor expressed in HEK293 cells; format: cell-based
T3 sequence (P0DMS8 whole entry): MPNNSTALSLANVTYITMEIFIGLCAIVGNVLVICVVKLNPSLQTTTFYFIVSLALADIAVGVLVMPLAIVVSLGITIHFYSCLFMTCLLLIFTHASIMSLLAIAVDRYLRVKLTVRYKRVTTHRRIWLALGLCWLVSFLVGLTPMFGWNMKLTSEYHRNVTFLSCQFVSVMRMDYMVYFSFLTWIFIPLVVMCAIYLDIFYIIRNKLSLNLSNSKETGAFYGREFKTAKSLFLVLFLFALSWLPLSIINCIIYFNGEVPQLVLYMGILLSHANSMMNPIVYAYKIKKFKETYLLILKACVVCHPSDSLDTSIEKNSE
Summary of the method: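 Assays ran in duplicate with 1 nM [3H]MRE3008-F20 on human A3 receptor membranes in 50 mM Tris HCl, 10 mM MgCl2, pH 7.4, at 6-8 ligand concentrations, for 120 min at 4 °C. Bound label was separated by GF/B filtration and counted. Means ± SEM.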

[2] = biological target: Adenosine receptors; A2a & A3 (Homo sapiens) (UniProt P0DMS8+P29274); experiment: Selectivity for human adenosine A3 over human adenosine A2A receptor; format: protein assay
Sequence of Adenosine receptors; A2a & A3 (Homo sapiens) (P29274 whole entry, looked up, one chain of several): as the sequence (P29274 whole entry) above

[3] = biological target: T4, Adenosine receptor A1 (Homo sapiens) (UniProt P30542); experiment: Inhibition of [3H]DPCPX binding to human adenosine A1 receptor expressed in CHO cells at 1 uM; format: cell-based; summary of the method: as §1
T4 sequence (whole entry): T1 sequence (P30542 whole entry)

[4] = biological target: T5, Adenosine receptor A2b (Homo sapiens) (UniProt P29275); experiment: Inhibition of NECA-stimulated cAMP accumulation in CHO cells expressing human adenosine A2B receptor at 1 uM; format: functional, cell-based
T5 sequence (whole entry): T2 sequence (P29275 whole entry)

Compound `Cn1cc2c(nc(NC(=O)Nc3ccncc3)n3nc(-c4ccco4)nc23)n1` [listing 1 of 3 here] has a Ki (Adenosine receptor A1) of 260 nM, an IC50 (Adenosine receptor A2b; cho) of over 1000 nM and a Ki (Adenosine receptor A2a) of 65 nM.
Work on `Cn1cc2c(nc(NC(=O)Nc3ccc[n+]([O-])c3)n3nc(-c4ccco4)nc23)n1` yielded a Ki (Adenosine receptor A1) of 550 nM, an IC50 (Adenosine receptor A2b) of 260 nM and a Ratio Ki [1] of 55. For the same compound, the Ki (Adenosine receptor A3) was 10 nM, the Ki (Adenosine receptor A2a) was 75 nM and the Ratio Ki [2] was 7.5.
Compound `Cn1cc2c(nc(NC(=O)Nc3ccccn3)n3nc(-c4ccco4)nc23)n1` [listing 1 of 3 here] has a Ki (Adenosine receptor A1) of 265 nM, an IC50 (Adenosine receptor A2b) of over 1000 nM and a Ki (Adenosine receptor A3) of 0.5 nM. It also gave a Ki (Adenosine receptor A2a) of 180 nM.
With `Cn1cc2c(nc(NC(=O)Nc3ccc4ccccc4n3)n3nc(-c4ccco4)nc23)n1` the inhibition [3] was 12%, the Ki (Adenosine receptor A1) was over 1000 nM and the IC50 (Adenosine receptor A2b) was over 1000 nM. It also gave an inhibition [4] of 17%, a Ratio Ki [1] of over 9 and a Ki (Adenosine receptor A3) of 110 nM. It also gave a Ki (Adenosine receptor A2a) of 810 nM and a Ratio Ki [2] of 7.3.
In the case of `Cn1cc2c(nc(NC(=O)Nc3cc4ccccc4o3)n3nc(-c4ccco4)nc23)n1`, the inhibition [3] is reported as 22%, the Ki (Adenosine receptor A1) is reported as over 1000 nM and the IC50 (Adenosine receptor A2b) is reported as 250 nM. It also gave a Ratio Ki [1] of over 83, a Ki (Adenosine receptor A3) of 12 nM and a Ki (Adenosine receptor A2a) of 60 nM. For the same compound, the Ratio Ki [2] was 5.
Work on `Cn1cc2c(nc(NC(=O)Nc3ccccn3)n3nc(-c4ccco4)nc23)n1` [listing 2 of 3 here] yielded a Ki (Adenosine receptor A1) of 210 nM, an IC50 (Adenosine receptor A2b; cho) of over 1000 nM and a Ki (Adenosine receptor A3) of 0.35 nM. The Ki (Adenosine receptor A2a) was 140 nM.
With `Cn1cc2c(nc(NC(=O)Nc3ccoc3)n3nc(-c4ccco4)nc23)n1` the inhibition [3] was 20%, the Ki (Adenosine receptor A1) was over 1000 nM and the IC50 (Adenosine receptor A2b) was over 1000 nM. It also gave an inhibition [4] of 4%, a Ratio Ki [1] of over 90 and a Ki (Adenosine receptor A3) of 11 nM. For the same compound, the Ki (Adenosine receptor A2a) was 400 nM and the Ratio Ki [2] was 36.
In the case of `Cn1cc2c(nc(NC(=O)Nc3ccncc3)n3nc(-c4ccco4)nc23)n1` [listing 2 of 3 here], the inhibition [4] is reported as 12% and 20%.
`Cn1cc2c(nc(NC(=O)Nc3ccc[n+](C)c3)n3nc(-c4ccco4)nc23)n1` gave a Ki (Adenosine receptor A1) of 330 nM, an IC50 (Adenosine receptor A2b) of 244 nM and a Ratio Ki [1] of 62. The Ki (Adenosine receptor A3) was 5.3 nM, the Ki (Adenosine receptor A2a) was 42 nM and the Ratio Ki [2] was 8.
With `Cc1ccc(NC(=O)Nc2nc3nn(C)cc3c3nc(-c4ccco4)nn23)s1` the inhibition [3] was 10%, the Ki (Adenosine receptor A1) was over 1000 nM and the IC50 (Adenosine receptor A2b) was over 1000 nM. The inhibition [4] was 20%, the Ratio Ki [1] was over 100 and the Ki (Adenosine receptor A3) was 10 nM. The Ki (Adenosine receptor A2a) was 920 nM and the Ratio Ki [2] was 92.
With `Cn1cc2c(nc(NC(=O)Nc3cccnc3)n3nc(-c4ccco4)nc23)n1` [listing 1 of 3 here] the Ki (Adenosine receptor A1) was 230 nM, the IC50 (Adenosine receptor A2b; cho) was over 1000 nM and the Ki (Adenosine receptor A3) was 0.44 nM. For the same compound, the Ki (Adenosine receptor A2a) was 125 nM.
In the case of `Cn1cc2c(nc(NC(=O)Nc3cccnc3)n3nc(-c4ccco4)nc23)n1` [listing 2 of 3 here], the inhibition [4] is reported as 18% and 24%, the Ratio Ki [1] is reported as 445 and 522 and the Ratio Ki [2] is reported as 281 and 284.
In the case of `Cn1cc2c(nc(NC(=O)Nc3ccccn3)n3nc(-c4ccco4)nc23)n1` [listing 3 of 3 here], the inhibition [4] is reported as 20% and 16%, the Ratio Ki [1] is reported as 530 and 600 and the Ratio Ki [2] is reported as 360 and 400.
With `Cn1cc2c(nc(NC(=O)Nc3cccc[n+]3[O-])n3nc(-c4ccco4)nc23)n1` the Ki (Adenosine receptor A1) was 800 nM, the IC50 (Adenosine receptor A2b) was 320 nM and the Ratio Ki [1] was 228. For the same compound, the Ki (Adenosine receptor A3) was 3.5 nM, the Ki (Adenosine receptor A2a) was 110 nM and the Ratio Ki [2] was 31.
In the case of `Cn1cc2c(nc(NC(=O)Nc3cc[n+]([O-])cc3)n3nc(-c4ccco4)nc23)n1`, the inhibition [3] is reported as 35%, the Ki (Adenosine receptor A1) is reported as over 1000 nM and the IC50 (Adenosine receptor A2b) is reported as over 1000 nM. For the same compound, the inhibition [4] was 12%, the Ratio Ki [1] was over 47 and the Ki (Adenosine receptor A3) was 21 nM. For the same compound, the Ki (Adenosine receptor A2a) was 153 nM and the Ratio Ki [2] was 7.3.
`Cn1cc2c(nc(NC(=O)Nc3ccco3)n3nc(-c4ccco4)nc23)n1` gave an inhibition [3] of 25%, a Ki (Adenosine receptor A1) of over 1000 nM and an IC50 (Adenosine receptor A2b) of over 1000 nM. The inhibition [4] was 8%, the Ratio Ki [1] was over 62.5 and the Ki (Adenosine receptor A3) was 16 nM. For the same compound, the Ki (Adenosine receptor A2a) was 350 nM and the Ratio Ki [2] was 22.
For `Cn1cc2c(nc(NC(=O)Nc3cccc[n+]3C)n3nc(-c4ccco4)nc23)n1`, the Ki (Adenosine receptor A1) was 400 nM, the IC50 (Adenosine receptor A2b) was 280 nM and the Ratio Ki [1] was 307. For the same compound, the Ki (Adenosine receptor A3) was 1.3 nM, the Ki (Adenosine receptor A2a) was 64 nM and the Ratio Ki [2] was 49.
`Cn1cc2c(nc(NC(=O)Nc3ccncc3)n3nc(-c4ccco4)nc23)n1` [listing 3 of 3 here] showed a Ki (Adenosine receptor A1) of 355 nM, an IC50 (Adenosine receptor A2b) of over 1000 nM and a Ki (Adenosine receptor A2a) of 110 nM.
`Cc1sccc1NC(=O)Nc1nc2nn(C)cc2c2nc(-c3ccco3)nn12` gave an inhibition [3] of 24%, a Ki (Adenosine receptor A1) of over 1000 nM and an IC50 (Adenosine receptor A2b) of over 1000 nM. For the same compound, the inhibition [4] was 31%, the Ratio Ki [1] was over 286 and the Ki (Adenosine receptor A3) was 3.5 nM. The Ki (Adenosine receptor A2a) was 410 nM and the Ratio Ki [2] was 117.
Compound `Cn1cc2c(nc(NC(=O)Nc3cccnc3)n3nc(-c4ccco4)nc23)n1` [listing 3 of 3 here] has a Ki (Adenosine receptor A1) of 245 nM, an IC50 (Adenosine receptor A2b) of over 1000 nM and a Ki (Adenosine receptor A3) of 0.55 nM. It also gave a Ki (Adenosine receptor A2a) of 155 nM.
`Cn1cc2c(nc(NC(=O)Nc3cc[n+](C)cc3)n3nc(-c4ccco4)nc23)n1` showed an inhibition [3] of 20%, a Ki (Adenosine receptor A1) of over 1000 nM and an IC50 (Adenosine receptor A2b) of over 1000 nM. For the same compound, the inhibition [4] was 6%, the Ratio Ki [1] was over 36 and the Ki (Adenosine receptor A3) was 28 nM. The Ki (Adenosine receptor A2a) was 282 nM and the Ratio Ki [2] was 10.
